Data taken from ChEMBL document CHEMBL5678806, “NMS-P937, an orally available, specific small-molecule polo-like kinase 1 inhibitor with antitumor activity in solid and hematologic malignancies” (Mol Cancer Ther, 2012).

Tests used:
U-937 = experiment: Antiproliferative activity against human U-937 cells assessed as inhibition of cell growth incubated for 72 hrs by cell-titer glo assay; assay type: functional, cell-based; conditions: U-937, 72 h
[1] = molecular target: Rho-associated protein kinase 1 (Homo sapiens) (UniProt Q13464); experiment: Inhibition of N-terminal His6-tagged recombinant human ROCK-I (17 to 535 residues) expressed in baculovirus infected Sf21 cells assessed as residual activity at 1 uM relative to control
[2] = Half-life in male cynomolgus monkey at 5 mg/kg, po by LC-MS analysis; assay type: ADME, organism-based, Macaca fascicularis; conditions: in vivo
[3] = molecular target: Casein kinase I homolog 1 (Saccharomyces cerevisiae S288c) (UniProt P23291); experiment: Inhibition of yeast CK1 assessed as residual activity at 1 uM relative to control
[4] = molecular target: Serine/threonine-protein kinase haspin (Homo sapiens, UniProt Q8TF76); experiment: Inhibition of Haspin (unknown origin) in presence of [gamma-33P]ATP
Chain of Serine/threonine-protein kinase haspin (Q8TF76 whole entry): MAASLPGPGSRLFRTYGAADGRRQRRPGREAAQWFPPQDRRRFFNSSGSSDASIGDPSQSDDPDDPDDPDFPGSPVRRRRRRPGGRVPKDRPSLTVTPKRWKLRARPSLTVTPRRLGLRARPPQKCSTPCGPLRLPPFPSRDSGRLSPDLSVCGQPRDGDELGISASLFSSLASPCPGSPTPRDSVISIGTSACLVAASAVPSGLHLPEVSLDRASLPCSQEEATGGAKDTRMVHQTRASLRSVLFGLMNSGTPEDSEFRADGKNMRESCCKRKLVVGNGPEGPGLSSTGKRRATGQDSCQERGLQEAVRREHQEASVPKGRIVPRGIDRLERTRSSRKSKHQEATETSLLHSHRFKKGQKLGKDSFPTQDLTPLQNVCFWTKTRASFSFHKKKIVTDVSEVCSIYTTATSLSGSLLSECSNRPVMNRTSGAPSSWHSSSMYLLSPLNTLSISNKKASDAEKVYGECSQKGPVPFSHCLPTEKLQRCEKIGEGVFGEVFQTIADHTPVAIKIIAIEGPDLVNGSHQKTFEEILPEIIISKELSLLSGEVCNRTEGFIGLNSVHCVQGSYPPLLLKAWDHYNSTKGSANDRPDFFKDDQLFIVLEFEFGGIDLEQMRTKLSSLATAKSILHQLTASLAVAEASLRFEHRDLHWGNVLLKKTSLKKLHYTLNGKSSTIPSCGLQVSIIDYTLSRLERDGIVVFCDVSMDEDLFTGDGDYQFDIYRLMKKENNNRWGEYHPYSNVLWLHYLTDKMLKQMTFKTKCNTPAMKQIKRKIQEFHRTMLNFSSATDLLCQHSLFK

[5] = Half-life in nu/nu mouse at 10 mg/kg, iv by LC-MS analysis; assay type: ADME, organism-based; conditions: in vivo
LP-1 = experiment: Antiproliferative activity against human LP-1 cells assessed as inhibition of cell growth incubated for 72 hrs by cell-titer glo assay; assay type: functional, cell-based; conditions: LP-1, 72 h
Method in brief: (§1)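 Cells seeded at 10,000–30,000/cm² (adherent) or 100,000/mL (nonadherent) in medium with 10% fetal calf serum; after 24 h, treated in duplicate with serial dilutions for 72 h. Viable cell number read by CellTiter-Glo luminescence; IC50 from sigmoidal fit; at least two independent experiments.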

MOLT-4 = experiment: Antiproliferative activity against human MOLT-4 cells assessed as inhibition of cell growth incubated for 72 hrs by cell-titer glo assay; assay type: functional, cell-based; conditions: MOLT-4, 72 h
Method in brief: (§2)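 Cells from ATCC or ECACC, kept in supplier-recommended medium with 1% penicillin-streptomycin at 37°C, 5% CO₂. Seeded at 10,000–30,000/cm² (adherent) or 100,000/mL (nonadherent) in medium with 10% fetal calf serum. Dosed after 24 h in duplicate with serial dilutions. Viable cells read by CellTiter-Glo 72 h later. IC50 from sigmoidal fit. At least two independent experiments.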

[6] = molecular target: Death-associated protein kinase 3 (Homo sapiens) (UniProt O43293); experiment: Inhibition of N-terminal GST tagged recombinant human ZIPK (1 to 290 residues) expressed in E. coli assessed as residual activity at 1 uM relative to control
[7] = AUC in Beagle dog at 5 mg/kg, iv by LC-MS analysis; assay type: ADME, organism-based, Canis lupus familiaris; conditions: in vivo
M14 = experiment: Antiproliferative activity against human M14 cells assessed as inhibition of cell growth incubated for 72 hrs by cell-titer glo assay; assay type: functional, cell-based; conditions: M14, 72 h; method in brief: as §1
HCC1937 = experiment: Antiproliferative activity against human HCC1937 cells assessed as inhibition of cell growth incubated for 72 hrs by cell-titer glo assay; assay type: functional, cell-based; conditions: HCC1937, 72 h; method in brief: as §1
[8] = molecular target: Tyrosine-protein kinase JAK3 (Homo sapiens, UniProt P52333); experiment: Inhibition of JAK3 (unknown origin) in presence of [gamma-33P]ATP
Chain of Tyrosine-protein kinase JAK3 (P52333 whole entry): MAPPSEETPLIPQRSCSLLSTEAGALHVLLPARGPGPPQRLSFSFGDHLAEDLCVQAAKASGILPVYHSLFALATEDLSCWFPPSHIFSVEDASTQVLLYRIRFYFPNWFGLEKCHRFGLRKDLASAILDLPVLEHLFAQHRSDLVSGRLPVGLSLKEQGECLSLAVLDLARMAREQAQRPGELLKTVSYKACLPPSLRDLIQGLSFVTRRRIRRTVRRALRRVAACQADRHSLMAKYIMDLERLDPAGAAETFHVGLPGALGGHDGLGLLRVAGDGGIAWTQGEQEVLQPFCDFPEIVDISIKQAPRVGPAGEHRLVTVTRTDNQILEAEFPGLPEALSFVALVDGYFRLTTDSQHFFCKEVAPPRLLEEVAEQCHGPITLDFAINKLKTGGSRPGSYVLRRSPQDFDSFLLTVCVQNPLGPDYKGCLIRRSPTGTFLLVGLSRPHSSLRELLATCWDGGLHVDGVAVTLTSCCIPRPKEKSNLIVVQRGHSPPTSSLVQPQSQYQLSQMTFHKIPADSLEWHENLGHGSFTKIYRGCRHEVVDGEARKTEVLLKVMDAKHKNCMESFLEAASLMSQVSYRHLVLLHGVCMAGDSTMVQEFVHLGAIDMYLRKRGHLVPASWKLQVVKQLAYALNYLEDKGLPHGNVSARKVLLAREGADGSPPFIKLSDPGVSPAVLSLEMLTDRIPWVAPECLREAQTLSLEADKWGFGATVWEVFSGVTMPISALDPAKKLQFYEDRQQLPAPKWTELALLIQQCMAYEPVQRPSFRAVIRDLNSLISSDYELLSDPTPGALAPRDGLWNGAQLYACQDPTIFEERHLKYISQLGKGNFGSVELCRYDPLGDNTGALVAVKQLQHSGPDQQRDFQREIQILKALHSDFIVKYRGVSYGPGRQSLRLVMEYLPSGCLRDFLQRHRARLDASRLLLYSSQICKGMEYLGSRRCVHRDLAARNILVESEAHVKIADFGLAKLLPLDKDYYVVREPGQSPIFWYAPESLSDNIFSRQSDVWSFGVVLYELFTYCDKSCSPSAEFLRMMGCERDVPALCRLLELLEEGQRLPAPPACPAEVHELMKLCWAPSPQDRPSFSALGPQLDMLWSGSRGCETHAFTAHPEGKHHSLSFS

K562 = experiment: Antiproliferative activity against human K562 cells assessed as inhibition of cell growth incubated for 72 hrs by cell-titer glo assay; assay type: functional, cell-based; conditions: K562, 72 h; method in brief: as §1
KG-1 = experiment: Antiproliferative activity against human KG-1 cells assessed as inhibition of cell growth incubated for 72 hrs by cell-titer glo assay; assay type: functional, cell-based; conditions: KG-1, 72 h; method in brief: as §1
COLO-741 = experiment: Antiproliferative activity against human COLO-741 cells assessed as inhibition of cell growth incubated for 72 hrs by cell-titer glo assay; assay type: functional, cell-based; conditions: COLO-741, 72 h
Method in brief: (§3)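 Cells seeded 10,000–30,000/cm² (adherent) or 100,000/mL (suspension) in medium with 10% fetal calf serum; after 24 h treated in duplicate with serial dilutions for 72 h. Viable cells read by CellTiter-Glo luminescence; IC50 from sigmoidal fit; at least two independent experiments.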

T98G = experiment: Antiproliferative activity against human T98G cells assessed as inhibition of cell growth incubated for 72 hrs by cell-titer glo assay; assay type: functional, cell-based
RO82-W-1 = experiment: Antiproliferative activity against human RO82-W-1 cells assessed as inhibition of cell growth incubated for 72 hrs by cell-titer glo assay; assay type: functional, cell-based; conditions: RO82-W-1, 72 h; method in brief: as §2
HCC 2998 = experiment: Antiproliferative activity against human HCC 2998 cells assessed as inhibition of cell growth incubated for 72 hrs by cell-titer glo assay; assay type: functional, cell-based; conditions: HCC 2998, 72 h; method in brief: as §1
[9] = Antitumor activity against human Acute myeloid leukemic cell xenografted in nu/nu mouse assessed as increase in median survival time at 120 mg/kg, po administered for 2 days and measured after 5 days (reference value: 36 days); assay type: functional, Leukemia cell; conditions: time 2 day
MFM-223 = experiment: Antiproliferative activity against human MFM-223 cells assessed as inhibition of cell growth incubated for 72 hrs by cell-titer glo assay; assay type: functional, cell-based; conditions: MFM-223, 72 h; method in brief: as §2
[10] = molecular target: Serine/threonine-protein kinase NIM1 (Homo sapiens, UniProt Q8IY84); experiment: Inhibition of NIM1 (unknown origin) in presence of [gamma-33P]ATP
Chain of Serine/threonine-protein kinase NIM1 (Q8IY84 whole entry): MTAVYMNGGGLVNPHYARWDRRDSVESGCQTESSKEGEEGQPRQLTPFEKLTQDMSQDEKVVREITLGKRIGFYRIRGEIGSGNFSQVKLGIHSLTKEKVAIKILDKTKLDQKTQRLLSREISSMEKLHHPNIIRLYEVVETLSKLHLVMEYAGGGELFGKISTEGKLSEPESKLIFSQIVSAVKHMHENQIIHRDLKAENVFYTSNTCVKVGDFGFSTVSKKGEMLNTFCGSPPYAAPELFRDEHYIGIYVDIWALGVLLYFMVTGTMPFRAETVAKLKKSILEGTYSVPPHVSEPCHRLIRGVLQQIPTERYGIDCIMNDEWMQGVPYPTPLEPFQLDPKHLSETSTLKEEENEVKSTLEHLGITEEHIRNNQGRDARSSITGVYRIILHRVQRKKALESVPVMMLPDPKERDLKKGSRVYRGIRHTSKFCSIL

DU-4475 = experiment: Antiproliferative activity against human DU-4475 cells assessed as inhibition of cell growth incubated for 72 hrs by cell-titer glo assay; assay type: functional, cell-based; conditions: DU-4475, 72 h; method in brief: as §3
[11] = molecular target: Serine/threonine-protein kinase D1 (Homo sapiens) (UniProt Q15139); experiment: Inhibition of N-terminal His6-tagged recombinant full-length human PKCmu expressed in Sf21 cells assessed as residual activity at 1 uM relative to control
Chain of Serine/threonine-protein kinase D1 (Homo sapiens) (Q15139 whole entry): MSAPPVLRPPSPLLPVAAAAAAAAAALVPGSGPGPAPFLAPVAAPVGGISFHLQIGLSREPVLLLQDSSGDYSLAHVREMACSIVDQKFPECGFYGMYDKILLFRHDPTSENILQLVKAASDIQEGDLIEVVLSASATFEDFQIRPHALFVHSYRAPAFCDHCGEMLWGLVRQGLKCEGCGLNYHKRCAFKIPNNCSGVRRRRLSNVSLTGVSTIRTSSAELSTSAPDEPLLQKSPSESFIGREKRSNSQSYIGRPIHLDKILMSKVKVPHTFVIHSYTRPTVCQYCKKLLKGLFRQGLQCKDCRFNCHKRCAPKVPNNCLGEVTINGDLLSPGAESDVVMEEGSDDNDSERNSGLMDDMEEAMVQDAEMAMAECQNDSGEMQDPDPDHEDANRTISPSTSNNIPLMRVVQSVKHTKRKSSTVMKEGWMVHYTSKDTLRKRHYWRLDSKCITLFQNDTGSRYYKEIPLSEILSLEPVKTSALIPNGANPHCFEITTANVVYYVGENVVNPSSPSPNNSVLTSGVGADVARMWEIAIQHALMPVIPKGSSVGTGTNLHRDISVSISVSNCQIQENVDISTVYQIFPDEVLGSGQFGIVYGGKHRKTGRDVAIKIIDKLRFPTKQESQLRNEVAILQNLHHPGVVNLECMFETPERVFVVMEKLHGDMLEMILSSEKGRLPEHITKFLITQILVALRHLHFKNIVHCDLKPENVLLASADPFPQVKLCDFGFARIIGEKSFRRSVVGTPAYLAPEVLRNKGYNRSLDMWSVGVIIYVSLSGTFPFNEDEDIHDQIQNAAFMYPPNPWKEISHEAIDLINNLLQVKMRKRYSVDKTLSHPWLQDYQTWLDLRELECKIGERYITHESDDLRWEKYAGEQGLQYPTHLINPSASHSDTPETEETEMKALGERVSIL

[12] = molecular target: BDNF/NT-3 growth factors receptor (Homo sapiens) (UniProt Q16620); experiment: Inhibition of N-terminal His6 tagged recombinant human TrkB (455 to end residues) expressed in baculovirus infected Sf21 cells assessed as residual activity at 1 uM relative to control
[13] = molecular target: Serine/threonine-protein kinase DCLK2 (Homo sapiens) (UniProt Q8N568); experiment: Inhibition of N-terminal 6His-tagged recombinant human DCAMKL2 (376 to end residues) expressed in baculovirus infected Sf21 cells assessed as residual activity at 1 uM relative to control
Chain of Serine/threonine-protein kinase DCLK2 (Homo sapiens) (Q8N568 whole entry): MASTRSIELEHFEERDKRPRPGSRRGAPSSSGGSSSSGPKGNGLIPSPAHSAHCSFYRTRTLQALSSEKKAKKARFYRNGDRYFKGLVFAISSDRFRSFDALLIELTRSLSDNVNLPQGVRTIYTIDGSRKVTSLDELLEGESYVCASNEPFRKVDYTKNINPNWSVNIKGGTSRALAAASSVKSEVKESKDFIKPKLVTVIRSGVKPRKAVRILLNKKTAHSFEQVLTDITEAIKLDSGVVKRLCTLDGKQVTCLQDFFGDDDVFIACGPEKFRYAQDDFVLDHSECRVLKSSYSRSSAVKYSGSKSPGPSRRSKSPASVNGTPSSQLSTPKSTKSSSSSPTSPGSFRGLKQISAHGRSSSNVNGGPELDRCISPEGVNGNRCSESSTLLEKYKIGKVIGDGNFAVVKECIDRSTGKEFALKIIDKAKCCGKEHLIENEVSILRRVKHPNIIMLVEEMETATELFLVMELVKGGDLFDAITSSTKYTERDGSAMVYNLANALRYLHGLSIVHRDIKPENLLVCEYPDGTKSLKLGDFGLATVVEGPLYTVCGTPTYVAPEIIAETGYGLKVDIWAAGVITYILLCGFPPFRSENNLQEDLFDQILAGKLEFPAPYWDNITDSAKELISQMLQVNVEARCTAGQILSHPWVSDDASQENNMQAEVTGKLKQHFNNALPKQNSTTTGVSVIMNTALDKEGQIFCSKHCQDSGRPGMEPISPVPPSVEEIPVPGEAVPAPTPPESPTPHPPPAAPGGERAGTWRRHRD

SU-DHL10 = experiment: Antiproliferative activity against human SU-DHL-10 cells assessed as inhibition of cell growth incubated for 72 hrs by cell-titer glo assay; assay type: functional, cell-based; conditions: SU-DHL10, 72 h
NCI/ADR-RES = experiment: Antiproliferative activity against human NCI/ADR-RES cells assessed as inhibition of cell growth incubated for 72 hrs by cell-titer glo assay; assay type: functional, cell-based; method in brief: as §2
[14] = molecular target: Tyrosine-protein kinase BTK (Homo sapiens) (UniProt Q06187); experiment: Inhibition of N-terminal His6-tagged recombinant full-length human BTK expressed in baculovirus infected Sf21 cells assessed as residual activity at 1 uM relative to control
Chain of Tyrosine-protein kinase BTK (Homo sapiens) (Q06187 whole entry): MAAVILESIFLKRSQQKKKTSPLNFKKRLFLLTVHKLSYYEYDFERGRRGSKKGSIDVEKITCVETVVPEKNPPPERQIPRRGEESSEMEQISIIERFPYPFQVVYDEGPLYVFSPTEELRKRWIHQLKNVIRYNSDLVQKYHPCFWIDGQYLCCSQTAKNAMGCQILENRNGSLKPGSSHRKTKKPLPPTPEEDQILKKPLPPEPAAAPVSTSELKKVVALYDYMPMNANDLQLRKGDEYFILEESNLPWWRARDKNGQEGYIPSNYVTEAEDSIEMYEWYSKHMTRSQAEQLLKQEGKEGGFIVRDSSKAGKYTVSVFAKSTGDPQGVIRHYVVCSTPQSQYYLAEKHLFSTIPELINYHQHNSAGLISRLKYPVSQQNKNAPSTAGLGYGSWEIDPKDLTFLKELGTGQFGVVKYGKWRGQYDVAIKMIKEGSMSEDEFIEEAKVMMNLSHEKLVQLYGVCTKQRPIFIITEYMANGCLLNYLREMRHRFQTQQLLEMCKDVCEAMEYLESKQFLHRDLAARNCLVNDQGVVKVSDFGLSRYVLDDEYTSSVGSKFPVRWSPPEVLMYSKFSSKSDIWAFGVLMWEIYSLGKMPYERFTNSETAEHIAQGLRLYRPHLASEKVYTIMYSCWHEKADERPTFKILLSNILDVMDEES

CCRF-CEM = experiment: Antiproliferative activity against human CCRF-CEM cells assessed as inhibition of cell growth incubated for 72 hrs by cell-titer glo assay; assay type: functional, cell-based; method in brief: as §3
[15] = molecular target: Tyrosine-protein kinase Lyn (Mus musculus) (UniProt P25911); experiment: Inhibition of N-terminal his6-tagged recombinant full-length mouse Lyn expressed in baculovirus infected Sf21 cells assessed as residual activity at 0.1 uM relative to control
[16] = AUC in male cynomolgus monkey at 5 mg/kg, po by LC-MS analysis; assay type: ADME, organism-based, Macaca fascicularis; conditions: in vivo

CN1CCN(c2ccc(OC(F)(F)F)c(Nc3ncc4c(n3)-c3c(c(C(N)=O)nn3CCO)CC4)c2)CC1 [ONVANSERTIB] showed an IC50 (U-937) of 41 nM, an Activity [1] of 132% and a half-life [2] of 4.2 h. For the same molecule, the Activity [3] was 24%, the IC50 [4] was greater than 10000 nM and the half-life [5] was 0.9 h. It also gave an IC50 (LP-1) of 59 nM, an IC50 (MOLT-4) of 45 nM and an Activity [6] of 87%. For the same molecule, the AUC [7] was 4.2 µM·h, the IC50 (M14) was 67 nM and the IC50 (HCC1937) was 595 nM. It also gave an IC50 [8] greater than 10000 nM, an IC50 (K562) of 87 nM and an IC50 (KG-1) of 58 nM. The IC50 (COLO-741) was 108 nM, the IC50 (T98G) was 228 nM and the IC50 (RO82-W-1) was 837 nM. The IC50 (HCC 2998) was 132 nM, the Time [9] was 50 days and the IC50 (MFM-223) was 10 nM. For the same molecule, the IC50 [10] was greater than 10000 nM, the IC50 (DU-4475) was 47 nM and the Activity [11] was 85%. For the same molecule, the Activity [12] was 80%, the Activity [13] was 90% and the IC50 (SU-DHL10) was 43 nM. For the same molecule, the IC50 (NCI/ADR-RES) was 1210 nM, the Activity [14] was 84% and the IC50 (CCRF-CEM) was 55 nM. It also gave an Activity [15] of 137% and an AUC [16] of 14.8 µM·h.
